Assay results from different studies.
Compare with care: the assays were run in different laboratories.
Target: Kappa-type opioid receptor (OPRK1, Homo sapiens, UniProt P41145)

O=C(c1ccccn1)N(Cc1cccs1)C1(C(=O)NC2CCCCC2)CCCCC1 — EC50 (β-arrestin recruitment; agonist): 0.11 µM
O[C@@H]1[C@H](O)[C@@H]2C[C@@H]2[C@H]1n1cnc2c(NCc3cccc(Cl)c3)ncnc21 — Ki (cell-free assay): > 10 µM
Clc1ccc(CSc2nnc(-c3ccccn3)n2Cc2cccs2)cc1Cl — EC50 (β-arrestin recruitment; agonist; imaging): 0.39 µM
O[C@@H]1[C@H](O)[C@@H]2C[C@@H]2[C@H]1n1cnc2c(NCCc3ccccc3)nc(C#Cc3ccccc3)nc21 — Ki (cell-free assay): > 10 µM
OCCCN1CC[C@@H]2C[C@H]1c1cc(-c3ccc(C(F)(F)F)cc3)ccc12 — Ki (ligand displacement; radioligand): 7.09 µM
CCOCc1nc(O)c(-c2nnc(Cc3ccc(Cl)cn3)o2)c(O)c1-c1c(OC)cccc1OC — IC50 (ligand displacement; radioligand): > 30 µM
Cc1cc(C)nc(C(=O)NC[C@@H]2CCCN(Cc3ccc(F)c(F)c3)C2)c1 — Ki (cell-free assay): 6.46 µM
Cc1nccc2c1c(=O)n(C)c1cc(OC[C@@H](N)CC(C)C)c(C#N)cc21 — IC50 (cell-free assay): 29 µM
Cc1ccc(C(=O)NCC2CCN(Cc3ccc(C(C)C)cc3)CC2)cc1 — Ki (cell-free assay): > 10 µM
OC[C@@]12C[C@@H]1[C@@H](n1cnc3c(NC(C4CCCC4)C4CCCC4)nc(Cl)nc31)[C@H](O)[C@@H]2O — Ki (cell-free assay; radioligand): 0.11 µM
CNC(=O)[C@@]12C[C@@H]1[C@@H](n1cnc3c(NC)cc(C#Cc4ccc(Cl)s4)nc31)[C@H](O)[C@@H]2O — Ki (cell-free assay): > 10 µM
CCCCN1CCC(COC(=O)c2ccc(N)c(OCF)c2)CC1 — Ki (cell-free assay; radioligand): > 10 µM
